Molecules are shown by their SMILES. Activity calls are given as the source filed them. The calls are words filed in the database; no cut-off is given here. Where a SMILES comes first, the peptide text is derived from it. Some results are limits rather than exact numbers.

The nature of series [1]: Stability in human serum after 36 hrs by RP-HPLC analysis. The class given is ADME, cell-free. The note with it: read-out: Stability. The procedure, abridged:
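Peptide (0.2 mg) incubated with 25% human male AB serum in phenol red-free DMEM at 37 °C. Aliquots taken at 0, 12, 24 and 48 h, quenched with 95% EtOH, held 15 min at 4 °C and centrifuged. Intact peptide quantified by RP-HPLC, in triplicate.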

Series [2] in a line: (§1) Cytotoxicity against Spodoptera frugiperda Sf9 cells assessed as mortality after 24 hrs by MTT assay. The class given is functional. The note with it: Sf9, 24 h, read-out: LD50 (the source's name). The procedure, abridged: (§2)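 Sf9 cells seeded at 1 × 10^5 cells/mL for 24 h, then exposed 24 h to peptide at 0.01–200 μM (10 levels). 0.1% DMSO served as negative control, 10% Triton X-100 as positive control. Viability by MTT (0.5 mg/mL, 4 h at 26 °C), DMSO solubilisation, absorbance 550 nm. LD50 taken from the dose–mortality curve.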
(In general: Tetrazolium dyes change colour on reduction, which living cells bring about.)

The subject of series [3] is Sf9. Described as §1. The class given is functional. The procedure, abridged: as §2
Series [4] in a line: Stability in water at 200 uM at 100 degC for 2 hrs by RP-HPLC analysis. In kind it is physicochemical. Particulars: read-out: Stability. In outline:
(§3)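 Peptide at 200 μM held in a 100 °C water bath or in HCl (pH 2) for 2 h. Sampled at 0, 30, 60, 90 and 120 min, quenched on ice (heat) or with NaOH (acid). Remaining peptide measured by RP-HPLC, in triplicate.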

Series [5] has as its system Sf9. Kind of series: Cytotoxicity against Spodoptera frugiperda Sf9 cells assessed as induction of membrane integrity loss at 5 uM after 15 hrs by PKH26-labeling based phase contrast microscopic analysis. In kind it is functional, cell-based. In outline: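 Sf9 cells grown at 26 °C in Sf-900 III SFM with 2% FBS. Incubated with 5 μM peptide at 26 °C for 15 h. Live-cell bright-field imaging at 0, 1, 4, 8 and 15 h to follow cell shape and membrane integrity.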

The test system of series [6] is Beta-TC6. Kind of series: Decrease in insulin secretion in mouse BetaTC6 cells assessed as insulin level at 1 to 100 uM after 24 hrs by ELISA (reference value: 1225.2 uIU/ml). The class given is functional. The procedure, abridged: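 Beta-TC-6 cells grown in high-glucose DMEM with 15% FBS. Seeded at 5000 cells/mL for 24 h, then treated 24 h with peptide at 0.01, 0.1, 1, 10 or 100 μM. Controls were 10 μM GW9508 (positive) and 0.1% DMSO (negative). Secreted insulin measured by mouse insulin ELISA.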

Series [7] has as its system Beta-TC6. Kind of series: Decrease in insulin secretion in mouse BetaTC6 cells up to 1 uM after 24 hrs by ELISA. The class given is functional, cell-based. In outline:
(§4)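 Beta-TC-6 cells grown in high-glucose DMEM with 15% FBS at 37 °C, 5% CO2. Seeded 24 h, then treated 24 h with peptide (0.01, 0.1, 1, 10, 100 μM). Positive control 10 μM GW9508, negative control 0.1% DMSO. Secreted insulin measured by mouse insulin ELISA, reported in μIU/mL.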
A general note: In an ELISA, binding on a coated surface is turned into a signal by an enzyme label.

The target of series [8] is aminopeptidase (Homo sapiens, UniProt O43895+P15144+P28838+P50579+P53582+P55786+Q07075+Q6P179+Q6Q4G3+Q6UB28+Q8N6M6+Q8NDH3+Q9H4A4+Q9HAU8+Q9NQH7+Q9NQW7+Q9NZ08+Q9UIQ6+Q9ULA0). Put plainly: Stability in pH 8.0 20 mM tricine with 0.05% BSA assessed as aminopeptidase (unknown origin)-mediated compound hydrolysis by measuring parent compound remaining at 200 uM up to 6 hrs by RP-HPLC analysis. Particulars: aminopeptidase in pH 8.0 20 mM tricine with 0.05% BSA.

Series [9] deals with pepsin. Kind of series: Stability in pH 2 HCl assessed as pepsin (unknown origin)-mediated compound hydrolysis by measuring parent compound remaining at 200 uM up to 6 hrs by RP-HPLC analysis. In kind it is ADME. Particulars: human, pepsin in pH 2 HCl, read-out: Stability. In outline:
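Peptide at 200 μM incubated at 37 °C for 6 h with 4 mg/mL pepsin in HCl (pH 2), or with 20 U/mL aminopeptidase I in 20 mM tricine/0.05% BSA (pH 8.0). Sampled at 0, 2, 4 and 6 h, quenched with NaOH or HCl. Remaining peptide measured by RP-HPLC, in triplicate.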

Series [10] is described as follows: Stability in pH 2 HCl at 200 uM for 2 hrs by RP-HPLC analysis. Particulars: read-out: Stability. In kind it is physicochemical. In outline:
as §3

In series [11] the test system is Beta-TC6. Put plainly: Decrease in insulin secretion in mouse BetaTC6 cells at 1 to 100 uM after 24 hrs by ELISA. The class given is functional, cell-based. The procedure, abridged:
as §4

Series [12] has as its system Sf9. Put plainly: Cytotoxicity against Spodoptera frugiperda Sf9 cells assessed as induction of membrane integrity loss at 10 uM after 24 hrs using Alex488-labeled test compound by PKH26/Hoechst staining based confocal microscopic analysis.
In series [13] the test system is CHO-K1. Put plainly: Cytotoxicity against CHOK1 cells up to 200 uM after 24 hrs by MTT assay. In kind it is cell-based, Cricetulus griseus. Particulars: chinese hamster, cho-k1, 24 h. The procedure, abridged: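 CHO-K1 cells grown at 37 °C, 5% CO2 in DMEM with 10% FBS, exposed 24 h to peptide at 0.01–200 μM. Negative control 0.1% DMSO, positive control 10% Triton X-100. Viability read by MTT (0.5 mg/mL, 4 h), then DMSO solubilisation 1 h, absorbance at 550 nm.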

Turning to `CC[C@H](C)[C@H](NC(=O)[C@H](CS)NC(=O)[C@H](Cc1ccccc1)NC(=O)CNC(=O)[C@@H](NC(=O)[C@@H](NC(=O)[C@H](CC(C)C)NC(=O)CNC(=O)[C@@H](NC(=O)[C@@H]1CCCN1C(=O)[C@@H](NC(=O)[C@H](CS)NC(=O)[C@H](CCCNC(=N)N)NC(=O)[C@H](CS)NC(=O)[C@H](CC(=O)O)NC(=O)[C@H](CCCNC(=N)N)NC(=O)[C@H](CO)NC(=O)CNC(=O)[C@H](CS)NC(=O)[C@@H]1CCCN1C(=O)[C@@H]1CCCN1C(=O)[C@@H](NC(=O)[C@H](CCC(=O)O)NC(=O)[C@H](Cc1ccccc1)NC(=O)[C@@H]1CCCN1C(=O)[C@H](CO)NC(=O)[C@H](CS)NC(=O)[C@H](C)NC(=O)CNC(=O)[C@H](CO)NC(=O)[C@H](CS)NC(=O)[C@H](CC(=O)O)NC(=O)[C@@H](N)C(C)C)C(C)C)[C@@H](C)CC)[C@@H](C)CC)C(C)C)C(C)C)C(=O)N[C@@H](Cc1ccc(O)cc1)C(=O)N1CCC[C@H]1C(=O)N[C@H](C(=O)NCC(=O)O)[C@@H](C)O` (H-VDCSGACSPFEVPPCGSRDCRCIPIGLVVGFCIYPTG-OH), the remaining at 36 h in [1] is > 90%. In series [2], the LC50 was determined as 5.9 µM. For the same compound, the Activity entry in series [3] was “Dose-dependent effect”; in series [6], 811.14 uIU/ml; in series [11], “Dose-dependent effect”; in series [13] it was “Non-Toxic”. The remaining at 2 h, 200 µM in [4] is 82%; in series [10] it was 92%. Further, the result in [5] and in series [12] was Active. In addition, the outcome in series [7] was inactive. Besides, the remaining at 6 h, 200 µM in [8] and in series [9] was > 88% each time.

The values above are taken from ChEMBL document CHEMBL4330172, “Astratides: Insulin-Modulating, Insecticidal, and Antifungal Cysteine-Rich Peptides from Astragalus membranaceus” (J Nat Prod, 2019).
